BindingDB's records for doi:10.1021/jm030003x (University of Alabama At Birmingham, 2003)

Target: T1, NH(3)-dependent NAD(+) synthetase (Bacillus subtilis (strain 168), UniProt P08164)
T1 sequence (P08164 whole entry): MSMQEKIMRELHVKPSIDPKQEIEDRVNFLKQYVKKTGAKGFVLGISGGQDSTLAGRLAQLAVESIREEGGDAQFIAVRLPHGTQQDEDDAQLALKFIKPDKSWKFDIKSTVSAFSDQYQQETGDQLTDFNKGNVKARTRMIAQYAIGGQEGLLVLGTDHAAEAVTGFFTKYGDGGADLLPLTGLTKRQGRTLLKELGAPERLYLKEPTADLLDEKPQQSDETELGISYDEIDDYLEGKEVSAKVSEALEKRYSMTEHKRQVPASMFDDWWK
Assay: Inhibitory activity against Bacillus subtilis NAD synthetase
Procedure, shortened: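 Purified recombinant B. subtilis NAD synthetase, 2.0 µg/mL. Coupled assay: the NAD formed is converted to NADH by yeast alcohol dehydrogenase (40 µg/mL) with 1% EtOH. Buffer is 58.5 mM HEPES pH 8.5 with NH4Cl, KCl, MgCl2, 0.1 mM NaAD, 0.2 mM ATP, 0.3% BOG and 2.5% DMSO. ATP starts the reaction, which runs 10 min and is stopped with guanidine·HCl. Read A340 and fluorescence 460 nm minus pre-ATP background. IC50 from % inhibition at six concentrations.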

Structure (SMILES): CN[C@@H]1[C@@H](O)[C@@H](O[C@@H]2[C@@H](O)[C@H](O[C@H]3O[C@H]([C@@H](C)NC)CC[C@H]3N)[C@@H](N)C[C@H]2N)OC[C@]1(C)O [GENTAMICIN]
- IC50: > 1000 nM
